Results reported in ChEMBL document CHEMBL3875201, “Synthesis and in vitro antiviral evaluation of 4-substituted 3,4-dihydropyrimidinones” (Bioorg Med Chem Lett, 2017).

Experiments:
[1] = Cytotoxicity against HEL cells assessed as alterations in cell morphology by microscopic analysis; format: toxicity, cell-based; details: human
How it was run: (§1)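 Compound added to subconfluent cell monolayers in 96-well plates together with virus (CPE reduction assay format); after 3–5 days incubation, cultures inspected by microscopy. MCC taken as compound concentration producing minimal alterations in cell morphology.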

[2] = Cytotoxicity against human HeLa cells assessed as alterations in cell morphology by microscopic analysis; format: toxicity, cell-based; how it was run: as §1
[3] = Cytotoxicity against MDCK cells assessed as alterations in cell morphology by microscopic analysis; format: toxicity, cell-based, Canis lupus familiaris; details: dog; how it was run: as §1
Yellow fever virus = experiment: Antiviral activity against Yellow fever virus infected in African green monkey Vero cells assessed as protection against virus-induced cytopathic effect measured after 3 to 5 days by microscopic analysis; format: functional, cell-based
Human respirovirus 3 = experiment: Antiviral activity against Para-influenza-3 virus infected in African green monkey Vero cells assessed as protection against virus-induced cytopathic effect measured after 3 to 5 days by microscopic analysis; format: functional, cell-based; details: Human respirovirus 3, Vero
[4] = system: Mammalian orthoreovirus 1; experiment: Antiviral activity against Reovirus-1 infected in African green monkey Vero cells assessed as protection against virus-induced cytopathic effect measured after 3 to 5 days by microscopic analysis; format: functional, cell-based; details: Mammalian orthoreovirus 1, Vero
Punta Toro virus [5] = experiment: Antiviral activity against Punta Toro virus infected in African green monkey Vero cells assessed as protection against virus-induced cytopathic effect measured after 3 to 5 days by microscopic analysis; format: functional, cell-based
[6] = Cytotoxicity against human MT4 cells by MTS cell viability assay; format: toxicity, cell-based
[7] = Cytotoxicity against African green monkey Vero cells assessed as alterations in cell morphology by microscopic analysis; format: toxicity, cell-based; details: chlorocebus sabaeus; how it was run: as §1
[8] = Cytotoxicity against cat CRFK cells assessed as by MTS cell viability assay; format: toxicity, cell-based, Felis catus
Coxsackievirus B4 = experiment: Antiviral activity against Coxsackie virus B4 infected in African green monkey Vero cells assessed as protection against virus-induced cytopathic effect measured after 3 to 5 days by microscopic analysis; format: functional, cell-based; details: Enterovirus B
Sindbis virus = experiment: Antiviral activity against Sindbis virus infected in African green monkey Vero cells assessed as protection against virus-induced cytopathic effect measured after 3 to 5 days by microscopic analysis; format: functional, cell-based
Human alphaherpesvirus 3 = experiment: Antiviral activity against Varicella zoster virus infected in HEL cells assessed as protection against virus-induced cytopathic effect at 100 uM measured after 3 to 5 days by microscopic analysis; format: functional, cell-based; details: Human alphaherpesvirus 3, HEL
How it was run: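 HEL fibroblasts, subconfluent, were exposed to compound plus virus together. After 3–5 days CPE was scored microscopically as protection against virus-induced cell damage. EC50 is the concentration giving 50% protection; MCC is the concentration causing minimal morphology change by microscopy.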

Punta Toro virus [9] = experiment: Potency index, ratio of ribavirin EC50 to test compound EC50 for Punta Toro virus infected in African green monkey Vero cells; format: functional
Punta Toro virus [10] = experiment: Antiviral activity against Punta Toro virus infected in African green monkey Vero cells assessed as protection against virus-induced cytopathic effect at 20 uM measured after 3 to 5 days by microscopic analysis; format: functional
Punta Toro virus [11] = experiment: Potency index, ratio of mycophenolic acid EC50 to test compound EC50 for Punta Toro virus infected in African green monkey Vero cells; format: functional
Punta Toro virus [12] = experiment: Potency index, ratio of Dextran sulphate EC50 to test compound EC50 for Punta Toro virus infected in African green monkey Vero cells; format: functional
Rift Valley fever virus = experiment: Antiviral activity against RVFV MP-12 infected in African green monkey Vero cells assessed as protection against virus-induced cytopathic effect at 100 uM measured after 3 to 5 days by microscopic analysis; format: functional
[13] = Selectivity index, ratio of MCC for African green monkey Vero cells to EC50 for Punta Toro virus infected in African green monkey Vero cells; format: toxicity, cell-based

SMILES | MCC [1] | MCC [2] | MCC [3] | EC50 (Yellow fever virus) | EC50 (Human respirovirus 3) | EC50 [4] | EC50 (Punta Toro virus [5]) | CC50 [6] | MCC [7] | CC50 [8] | EC50 (Coxsackievirus B4) | EC50 (Sindbis virus) | EC50 (Human alphaherpesvirus 3) | Ratio EC50 (Punta Toro virus [9]) | Activity (Punta Toro virus [10]) | Activity (Punta Toro virus [5]) | Ratio EC50 (Punta Toro virus [11]) | Ratio EC50 (Punta Toro virus [12]) | Activity (Rift Valley fever virus) | Selectivity Index [13]
CCOC(=O)C1=C(C)NC(=O)NC1c1ccc(Br)cc1 (centres undefined) | > 100 µM | > 100 µM | > 100 µM | – | – | – | – | – | – | – | – | – | – | – | – | – | – | – | – | –
CCOC(=O)C1=C(C)NC(=O)NC1 | > 100 µM | > 100 µM | > 100 µM | > 100 µM | > 100 µM | > 100 µM | > 100 µM | > 125 µM | > 100 µM | > 100 µM | > 100 µM | > 100 µM | – | – | – | – | – | – | – | –
CCOC(=O)C1=C(C)NC(=O)NC1c1cccs1 (centres undefined) | > 100 µM | > 100 µM | > 100 µM | > 100 µM | > 100 µM | > 100 µM | > 100 µM | > 125 µM | > 100 µM | > 100 µM | > 100 µM | > 100 µM | – | – | – | – | – | – | – | –
CCOC(=O)C1=C(C)NC(=O)NC1/C=C/c1ccccc1 (centres undefined) | ≥ 100 µM | ≥ 100 µM | > 100 µM | > 100 µM | > 100 µM | > 100 µM | > 100 µM | > 125 µM | 100 µM | > 100 µM | > 100 µM | > 100 µM | 57 µM | – | – | – | – | – | – | –
CCOC(=O)C1=C(C)NC(=O)NC1c1ccc(N(C)C)cc1 (centres undefined) | > 100 µM | > 100 µM | > 100 µM | > 100 µM | > 100 µM | > 100 µM | > 100 µM | > 125 µM | 100 µM | > 100 µM | > 100 µM | > 100 µM | – | – | – | – | – | – | – | –
CCOC(=O)C1C2NC(=O)NC1(C)Oc1ccccc12 (centres undefined) | > 100 µM | > 100 µM | > 100 µM | > 100 µM | > 100 µM | > 100 µM | > 100 µM | > 125 µM | > 100 µM | > 100 µM | > 100 µM | > 100 µM | – | – | – | – | – | – | – | –
NC(=O)c1ncn([C@@H]2O[C@H](CO)[C@@H](O)[C@H]2O)n1 [RIBAVIRIN] | – | – | – | – | 112 µM | > 250 µM | 50 µM | – | > 250 µM | – | > 250 µM | > 250 µM | – | – | – | – | – | – | – | –
CCOC(=O)C1=C(C)NC(=O)NC1c1ccc(O)cc1 (centres undefined) | > 100 µM | > 100 µM | > 100 µM | > 100 µM | > 100 µM | > 100 µM | > 100 µM | > 125 µM | > 100 µM | > 100 µM | > 100 µM | > 100 µM | – | – | – | – | – | – | – | –
CCOC(=O)C1=C(C)NC(=O)NC1C (centres undefined) | > 100 µM | > 100 µM | > 100 µM | > 100 µM | > 100 µM | > 100 µM | > 100 µM | > 125 µM | > 100 µM | > 100 µM | > 100 µM | > 100 µM | – | – | – | – | – | – | – | –
CCOC(=O)C1=C(C)NC(=O)NC1c1ccc(Cl)cc1 (centres undefined) | > 100 µM | > 100 µM | > 100 µM | – | – | – | – | – | – | – | – | – | – | – | – | – | – | – | – | –
COc1c(C)c2c(c(O)c1C/C=C(\C)CCC(=O)O)C(=O)OC2 [MYCOPHENOLIC ACID] | – | – | – | 4 µM | 0.8 µM | 1.8 µM | 20 µM | – | > 100 µM | – | > 250 µM | 4 µM | – | – | – | – | – | – | – | –
CCOC(=O)C1=C(C)NC(=O)NC1c1ccc(OC)cc1 (centres undefined) | – | > 100 µM | > 100 µM | – | – | > 100 µM | – | – | – | – | – | – | – | – | – | – | – | – | – | –
CCOC(=O)C1=C(C)NC(=O)NC1c1ccccc1Cl (centres undefined) | > 100 µM | > 100 µM | > 100 µM | > 100 µM | > 100 µM | > 100 µM | > 100 µM | 96 µM | > 100 µM | > 100 µM | > 100 µM | > 100 µM | – | – | – | – | – | – | – | –
CCOC(=O)C1=C(C)NC(=O)NC1c1ccccc1 (centres undefined) | – | > 100 µM | > 100 µM | – | > 100 µM | > 100 µM | – | – | – | – | – | – | – | – | – | – | – | – | – | –
CCCCCCCCCCCC1NC(=O)NC(C)=C1C(=O)OCC (centres undefined) | 100 µM | > 100 µM | > 100 µM | > 100 µM | > 100 µM | > 100 µM | 3 µM | 50 µM | ≥ 100 µM | > 100 µM | > 100 µM | > 100 µM | – | 17 | 81% | Dose-dependent effect | 7 | 7 | 40 - 50% | >= 33
CCOC(=O)C1=C(C)NC(=O)NC1CC(C)C (centres undefined) | > 100 µM | > 100 µM | > 100 µM | > 100 µM | > 100 µM | > 100 µM | > 100 µM | > 125 µM | > 100 µM | > 100 µM | > 100 µM | > 100 µM | – | – | – | – | – | – | – | –
